Experimental data as given in ChEMBL document CHEMBL1143104, “Identification and characterization of pyrrolidine diastereoisomers as potent functional agonists and antagonists of the human melanocortin-4 receptor” (Bioorg Med Chem Lett, 2008).
Blank lines part the entries; values can stand above or below the molecule they belong to. Active and inactive are the calls of the source. No cut-off for these calls is given here.

Key:
Melanocortin receptor 4 [1] = biological target: T1, Melanocortin receptor 4 (Homo sapiens, UniProt P32245); assay: Displacement of [125I]NDP-MSH from human MC4 receptor expressed in HEK293 cells; type: cell-based
T1 sequence (P32245 whole entry): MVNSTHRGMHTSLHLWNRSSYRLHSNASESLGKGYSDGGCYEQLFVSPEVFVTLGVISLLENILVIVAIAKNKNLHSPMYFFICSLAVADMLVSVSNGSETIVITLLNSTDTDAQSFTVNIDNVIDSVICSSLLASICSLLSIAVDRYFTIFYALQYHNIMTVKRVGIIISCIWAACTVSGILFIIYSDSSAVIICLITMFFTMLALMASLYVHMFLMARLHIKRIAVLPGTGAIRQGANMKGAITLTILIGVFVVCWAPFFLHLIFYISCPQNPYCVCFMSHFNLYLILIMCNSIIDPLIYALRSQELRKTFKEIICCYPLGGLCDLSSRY
How it was run: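 HEK293 cells expressing human MC4R, radioligand competition binding with [125I]-NDP-MSH. Ki values are the average of two or more independent measurements.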

Melanocortin receptor 4 [2] = biological target: T1, Melanocortin receptor 4; assay: Intrinsic activity at human MC4 receptor expressed in CHO cells assessed as accumulation of cAMP production relative to alphaMSH; type: functional, cell-based
How it was run: (§1)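 CHO cells transfected with human MC4R were stimulated by compound and accumulated cAMP was measured by ELISA. Intrinsic activity is expressed relative to α-MSH. Representative experiments were run 2–8 times.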

Melanocortin receptor 4 [3] = biological target: T1, Melanocortin receptor 4; assay: Agonist activity at human MC4 receptor expressed in CHO cells assessed as accumulation of cAMP production; type: functional, cell-based; how it was run: as §1
[4] = biological target: T2, Melanocyte-stimulating hormone receptor (Homo sapiens, UniProt Q01726); assay: Binding affinity to MC1R
Target sequence in this assay (Q01726 whole entry): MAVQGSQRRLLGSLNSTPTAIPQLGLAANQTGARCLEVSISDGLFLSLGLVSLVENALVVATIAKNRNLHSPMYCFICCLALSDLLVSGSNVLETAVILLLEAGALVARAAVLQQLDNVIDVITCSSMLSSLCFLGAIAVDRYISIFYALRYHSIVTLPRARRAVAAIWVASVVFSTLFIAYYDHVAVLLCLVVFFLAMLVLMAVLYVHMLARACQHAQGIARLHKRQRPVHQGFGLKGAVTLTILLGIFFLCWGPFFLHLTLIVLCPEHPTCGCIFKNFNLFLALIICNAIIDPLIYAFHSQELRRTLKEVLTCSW

Melanocortin receptor 5 = Melanocortin receptor 5 (Homo sapiens, UniProt P33032); assay: Binding affinity to MC5R
Melanocortin receptor 5, sequence (P33032 whole entry): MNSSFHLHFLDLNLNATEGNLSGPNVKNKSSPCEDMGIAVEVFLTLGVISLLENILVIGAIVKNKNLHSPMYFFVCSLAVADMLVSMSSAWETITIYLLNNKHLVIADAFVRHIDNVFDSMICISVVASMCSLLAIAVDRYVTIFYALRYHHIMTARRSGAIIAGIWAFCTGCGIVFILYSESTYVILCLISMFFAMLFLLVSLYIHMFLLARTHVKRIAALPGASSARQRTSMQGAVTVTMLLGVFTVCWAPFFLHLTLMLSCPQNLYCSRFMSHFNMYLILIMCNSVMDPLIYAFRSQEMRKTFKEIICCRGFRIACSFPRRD

[5] = AUC in rat at 10 mg/kg, po; type: ADME, organism-based; design: dose 10 mg/kg, route oral; details: plasma
How it was run: (§2)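 Rat pharmacokinetics: single 2.5 mg/kg iv injection and separately 10 mg/kg oral gavage. Plasma CL, Vd, t1/2, AUC, Cmax, Tmax and oral bioavailability were derived. Whole-brain concentration was measured at 1 and 4 h after oral dosing and expressed as a brain/plasma ratio. Values are the average of three animals.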

Melanocortin receptor 4 [6] = biological target: T1, Melanocortin receptor 4; assay: Antagonist activity at human MC4 receptor expressed in CHO cells assessed as inhibition of alpha-MSH-stimulated cAMP production; type: functional, cell-based
How it was run: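 CHO cells transfected with human MC4R were tested for dose-dependent inhibition of α-MSH-stimulated cAMP accumulation, measured by ELISA. IC50 was derived. Representative experiments were run 2–8 times.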

Melanocortin receptor 3 = Melanocortin receptor 3 (Homo sapiens, UniProt P41968); assay: Binding affinity to MC3R
Melanocortin receptor 3, sequence (P41968 whole entry): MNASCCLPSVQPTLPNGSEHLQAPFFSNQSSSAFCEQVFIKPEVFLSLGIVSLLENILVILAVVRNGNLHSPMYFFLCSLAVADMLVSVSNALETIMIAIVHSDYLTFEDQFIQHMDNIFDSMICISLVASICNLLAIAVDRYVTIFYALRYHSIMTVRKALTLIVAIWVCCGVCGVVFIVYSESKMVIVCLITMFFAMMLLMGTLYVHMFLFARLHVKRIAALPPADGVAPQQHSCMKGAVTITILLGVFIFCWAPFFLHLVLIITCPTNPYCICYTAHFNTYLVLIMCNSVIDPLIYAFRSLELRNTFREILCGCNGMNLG

[7] = Ratio of drug level in brain to plasma in rat at 10 mg/kg, po after 4 hrs; type: ADME, organism-based; design: dose 10 mg/kg, route oral; details: read-out: BPR; how it was run: as §2
[8] = Bioavailability in rat at 10 mg/kg, po; type: ADME, organism-based; details: in vivo; how it was run: as §2
[9] = Half life in rat at 2.5 mg/kg, iv; type: ADME, organism-based; design: dose 2.5 mg/kg, route intravenous; details: in vivo; how it was run: as §2
[10] = AUC in rat at 2.5 mg/kg, iv; type: ADME, organism-based; design: dose 2.5 mg/kg, route intravenous; details: plasma; how it was run: as §2
[11] = Clearance in rat at 2.5 mg/kg, iv; type: ADME, organism-based; design: dose 2.5 mg/kg, route intravenous; details: in vivo; how it was run: as §2
[12] = Drug level in rat brain at 10 mg/kg, po after 4 hrs; type: ADME, organism-based; design: dose 10 mg/kg, route oral; details: read-out: Drug uptake; how it was run: as §2
[13] = Cmax in rat at 10 mg/kg, po; type: ADME, organism-based; design: dose 10 mg/kg, route oral; details: in vivo; how it was run: as §2
[14] = Tmax in rat at 10 mg/kg, po; type: ADME, organism-based; design: dose 10 mg/kg, route oral; details: in vivo; how it was run: as §2
[15] = Volume of distribution in rat in rat at 2.5 mg/kg, iv; type: ADME, organism-based; design: dose 2.5 mg/kg, route intravenous; details: in vivo; how it was run: as §2
Rattus norvegicus [16] = assay: Reduction of body weight in DIO rat at 30 mg/kg, po after 2 days; type: functional, organism-based; design: dose 30 mg/kg
How it was run: (§3)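 Male DIO rats in separate groups were dosed orally once daily, 1 h before lights out, for 7 days with vehicle, fenfluramine, or 3, 10 or 30 mg/kg compound. Food intake (corrected for spillage) and body weight were recorded daily. After 7 days, body composition was measured by EchoMRI and fasting glucose by glucometer, each relative to baseline. Significance was set at p < 0.05.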

[17] = biological target: T2, Melanocyte-stimulating hormone receptor; details: 10 uM
Target sequence in this assay (Q01726 whole entry, looked up): as the sequence (Q01726 whole entry) above

Rattus norvegicus [18] = assay: Effect on food intake in DIO rat assessed as inhibition of feeding at 3 mg/kg, po after 6 days; type: functional, organism-based; design: dose 3 mg/kg; how it was run: as §3
Rattus norvegicus [19] = assay: Increase in fat loss in po dosed DIO rat after 7 days; type: functional, organism-based; how it was run: as §3
Rattus norvegicus [20] = assay: Suppression of food intake in DIO rat at 30 mg/kg, po relative to control; type: functional, organism-based; design: dose 30 mg/kg; how it was run: as §3
Rattus norvegicus [21] = assay: Decrease in fasting glucose level in DIO rat at 30 mg/kg, po after 7 days; type: functional, organism-based; design: dose 30 mg/kg; how it was run: as §3
[22] = Distribution coefficient, log D by shake flask method; type: physicochemical; details: octanol/water
How it was run: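 log D was measured by the shake-flask method.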

[23] = Apparent permeability across human Caco-2 cells from apical to basolateral side; type: ADME, cell-based
How it was run: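 Caco-2 monolayer permeability, apical-to-basolateral Papp in nm/s. The (b to a)/(a to b) ratio was also determined as an efflux measure.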

Caco-2 = assay: Ratio of permeability across human Caco-2 cells from basolateral to apical side to apical to basolateral side; type: ADME, cell-based
[24] = Ratio of drug level in brain to plasma in po dosed DIO rat after 7 days; type: ADME, organism-based; details: read-out: BPR
How it was run: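 Chronic study in DIO rats given 3, 10 or 30 mg/kg orally once daily. A satellite group was sampled on day 1 and day 7 for plasma concentration-time profiles and brain/plasma ratio.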

Compound: COc1cccc([C@@H]2CN(C(C)C)C[C@H]2C(=O)N2CCN(c3c(F)cccc3[C@@H](NC(=O)CCN(C)C)C(C)C)CC2)c1
Ki (Melanocortin receptor 4 [1]): 3700 nM

Compound: CC(C)[C@H](NC(=O)CCN(C)C)c1cccc(F)c1N1CCN(C(=O)[C@@H]2CN(C(C)C)C[C@H]2c2cc(F)ccc2F)CC1
Ki (Melanocortin receptor 4 [1]): 2050 nM

Compound: CC(C)[C@H](NC(=O)CCN(C)C)c1cccc(F)c1N1CCN(C(=O)[C@@H]2CN(C(C)C)C[C@H]2c2cccc(F)c2)CC1
Ki (Melanocortin receptor 4 [1]): 560 nM

Compound: Cc1ccc(N2CCN(C(=O)[C@@H]3CN(C4CCOCC4)C[C@H]3c3ccc(Cl)cc3)CC2)c([C@@H](NC(=O)CCN(C)C)C(C)C)c1 (stereo in doubt; 13b-1) [listing 1 of 2 here]
Activity (Rattus norvegicus [16]): Active | Intrinsic activity (Melanocortin receptor 4 [2]): 122% | inhibition [17]: 38% | Activity (Rattus norvegicus [18]): Active | Activity (Rattus norvegicus [19]): Active | Activity (Rattus norvegicus [20]): Active | Activity (Rattus norvegicus [21]): Active

Compound: CC(C)[C@H](NC(=O)CCN(C)C)c1cccc(F)c1N1CCN(C(=O)[C@@H]2CN(C(C)C)C[C@H]2c2cc(F)cc(F)c2)CC1
Ki (Melanocortin receptor 4 [1]): 7800 nM

Compound: Cc1ccc(N2CCN(C(=O)[C@@H]3CN(C4CCOCC4)C[C@H]3c3ccc(Cl)cc3)CC2)c([C@@H](NC(=O)CCN(C)C)C(C)C)c1 (stereo in doubt; 13b)
Intrinsic activity (Melanocortin receptor 4 [2]): 121%

Compound: CC(C)[C@H](NC(=O)CCN(C)C)c1cccc(F)c1N1CCN(C(=O)[C@@H]2CN(C(C)C)C[C@H]2c2ccoc2)CC1
Ki (Melanocortin receptor 4 [1]): 850 nM

Further molecules by falling Ki (Melanocortin receptor 4 [1]), results first:

Ki (Melanocortin receptor 4 [1]): 470 nM
Compound: Cc1cccc([C@@H]2CN(C(C)C)C[C@H]2C(=O)N2CCN(c3c(F)cccc3[C@@H](NC(=O)CCN(C)C)C(C)C)CC2)c1

Ki (Melanocortin receptor 4 [1]): 61 nM
Compound: CC(C)[C@H](NC(=O)CCN(C)C)c1cccc(F)c1N1CCN(C(=O)[C@@H]2CN(C(C)C)C[C@H]2c2ccc(C(F)(F)F)cc2F)CC1

Intrinsic activity (Melanocortin receptor 4 [2]): 47% | Ki (Melanocortin receptor 4 [1]): 51 nM | EC50 (Melanocortin receptor 4 [3]): 340 nM
Compound: CC(C)[C@H](NC(=O)CCN(C)C)c1cccc(F)c1N1CCN(C(=O)[C@@H]2CN(C(C)C)C[C@H]2c2ccc(C(F)(F)F)c(F)c2)CC1

Intrinsic activity (Melanocortin receptor 4 [2]): 100% | Ki (Melanocortin receptor 4 [1]): 7.6 nM | EC50 (Melanocortin receptor 4 [3]): 44 nM
Compound: CC(=O)N1C[C@@H](C(=O)N2CCN(c3ccc(C)cc3[C@@H](NC(=O)CCN(C)C)C(C)C)CC2)[C@H](c2ccc(Cl)cc2)C1

Intrinsic activity (Melanocortin receptor 4 [2]): 56% | Ki (Melanocortin receptor 4 [1]): 7.3 nM | EC50 (Melanocortin receptor 4 [3]): 17 nM
Compound: Cc1ccc(N2CCN(C(=O)[C@@H]3CN(C4CCOCC4)C[C@H]3c3ccc(Cl)cc3)CC2)c([C@@H](NC(=O)[C@@H](C)N)C(C)C)c1

Intrinsic activity (Melanocortin receptor 4 [2]): 35% | Ki (Melanocortin receptor 4 [1]): 5.3 nM
Compound: Cc1ccc(N2CCN(C(=O)[C@@H]3CN(C4CCOCC4)C[C@H]3c3ccc(Cl)cc3)CC2)c([C@H](C(C)C)N(C)C)c1

Ki [4]: 120 nM | Ki (Melanocortin receptor 5): 530 nM | Intrinsic activity (Melanocortin receptor 4 [2]): 10% | AUC [5]: 161 ng·h/mL | IC50 (Melanocortin receptor 4 [6]): 64 nM | Ki (Melanocortin receptor 3): 1300 nM | Kp at 4 h [7]: 1 | bioavailability [8]: 14% | half-life [9]: 11 h | AUC [10]: 455 ng·h/mL | Ki (Melanocortin receptor 4 [1]): 4.7 nM | clearance [11]: 82 mL/min/kg | concentration at 4 h [12]: 18 ng/g | Cmax [13]: 17 ng/mL | Tmax [14]: 2 h | Vd [15]: 75 L/kg
Compound: Cc1ccc(N2CCN(C(=O)[C@H]3CN(C4CCOCC4)C[C@@H]3c3ccc(Cl)cc3)CC2)c([C@@H](NC(=O)CCN(C)C)C(C)C)c1

Ki (Melanocortin receptor 5): 800 nM | logD [22]: 2.6 | AUC [5]: 114 ng·h/mL | Ki (Melanocortin receptor 3): 260 nM | Papp A→B [23]: 0.16 ×10⁻⁶ cm/s | Kp at 4 h [7]: 3 | bioavailability [8]: 10% | half-life [9]: 7.1 h | AUC [10]: 307 ng·h/mL | Ki (Melanocortin receptor 4 [1]): 1 nM | EC50 (Melanocortin receptor 4 [3]): 3.8 nM | clearance [11]: 129 mL/min/kg | concentration at 4 h [12]: 19 ng/g | Cmax [13]: 14 ng/mL | Ratio (Caco-2): 23 | Tmax [14]: 2.7 h | Kp at 168 h [24]: > 10 | Vd [15]: 80 L/kg
Compound: Cc1ccc(N2CCN(C(=O)[C@@H]3CN(C4CCOCC4)C[C@H]3c3ccc(Cl)cc3)CC2)c([C@@H](NC(=O)CCN(C)C)C(C)C)c1 (stereo in doubt; 13b-1) [listing 2 of 2 here]
